Results: ChEMBL document CHEMBL4689842, “EUbOPEN Chemogenomics Library wave 1” (2021)

Test system: HEK-293T
Assay: Multiplex assay against HEK293T;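 for Population Tubulin-Different-Phenotype (%): share of the cells with healthy nuclei that show this phenotype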
Assay type: toxicity, cell-based
Details: human
In short: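 Cells were classed with CellPathfinder machine-learning gating, first as Hoechst high-intensity objects or normal cells, then (normal cells) as healthy, pyknosed or fragmented nuclei, and finally (pyknosed cells) as mitotic or apoptotic. Staining of live cells at seeding used Hoechst33342, BioTracker Green Microtubule Cytoskeleton Dye, MitoTracker Red and Annexin V Alexa Fluor 680, with imaging on a CQ1 microscope at 37°C and 5% CO2 after compound addition. Tubulin, mitochondrial-mass and membrane-permeability phenotypes are per cents of healthy-nucleus cells.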

[1] = 12 h, 1 µM, compound concentration 1 uM, replicate 1
[2] = 12 h, 1 µM, compound concentration 1 uM, replicate 2
[3] = 12 h, 10 µM, compound concentration 10 uM, replicate 1
[4] = 12 h, 10 µM, compound concentration 10 uM, replicate 2
[5] = 24 h, 1 µM, compound concentration 1 uM, replicate 1
[6] = 24 h, 1 µM, compound concentration 1 uM, replicate 2
[7] = 24 h, 10 µM, compound concentration 10 uM, replicate 1
[8] = 24 h, 10 µM, compound concentration 10 uM, replicate 2

CCc1cccc(CC)c1NC(=O)c1nn(C)c2c1CCc1cnc(Nc3ccc(N4CCN(C)CC4)cc3OC)nc1-2
Population Apoptotic (%) [1]: 27% | Population Fragmented Nuclei (%) [1]: 14% | Population Healthy Nuclei (%) [1]: 18% | Population Hoechst High Intensity Objects (%) [1]: 18% | Population Membrane Permeable-Phenotype (%) [1]: 11% | Population Mitochondria Different-Phenotype (%) [1]: 32% | Population Mitotic Cells (%) [1]: 72% | Population Normal (%) [1]: 81% | Population Pyknosed Nuclei (%) [1]: 67% | Population Tubulin-Different-Phenotype (%) [1]: 75% | Total Cell Count [1]: 690 | Population Apoptotic (%) [2]: 19% | Population Fragmented Nuclei (%) [2]: 2% | Population Healthy Nuclei (%) [2]: 54% | Population Hoechst High Intensity Objects (%) [2]: 7% | Population Membrane Permeable-Phenotype (%) [2]: 5% | Population Mitochondria Different-Phenotype (%) [2]: 69% | Population Mitotic Cells (%) [2]: 80% | Population Normal (%) [2]: 92% | Population Pyknosed Nuclei (%) [2]: 42% | Population Tubulin-Different-Phenotype (%) [2]: 97% | Total Cell Count [2]: 922 | Population Apoptotic (%) [3]: 19% | Population Fragmented Nuclei (%) [3]: 11% | Population Healthy Nuclei (%) [3]: 64% | Population Hoechst High Intensity Objects (%) [3]: 14% | Population Membrane Permeable-Phenotype (%) [3]: 13% | Population Mitochondria Different-Phenotype (%) [3]: 12% | Population Mitotic Cells (%) [3]: 80% | Population Normal (%) [3]: 85% | Population Pyknosed Nuclei (%) [3]: 24% | Population Tubulin-Different-Phenotype (%) [3]: 54% | Total Cell Count [3]: 730 | Population Apoptotic (%) [4]: 5% | Population Fragmented Nuclei (%) [4]: 3% | Population Healthy Nuclei (%) [4]: 89% | Population Hoechst High Intensity Objects (%) [4]: 2% | Population Membrane Permeable-Phenotype (%) [4]: 8% | Population Mitochondria Different-Phenotype (%) [4]: 24% | Population Mitotic Cells (%) [4]: 94% | Population Normal (%) [4]: 97% | Population Pyknosed Nuclei (%) [4]: 6% | Population Tubulin-Different-Phenotype (%) [4]: 57% | Total Cell Count [4]: 1395 | Population Apoptotic (%) [5]: 39% | Population Fragmented Nuclei (%) [5]: 18% | Population Healthy Nuclei (%) [5]: 17% | Population Hoechst High Intensity Objects (%) [5]: 13% | Population Membrane Permeable-Phenotype (%) [5]: 11% | Population Mitochondria Different-Phenotype (%) [5]: 41% | Population Mitotic Cells (%) [5]: 60% | Population Normal (%) [5]: 86% | Population Pyknosed Nuclei (%) [5]: 63% | Population Tubulin-Different-Phenotype (%) [5]: 68% | Total Cell Count [5]: 683 | Population Fragmented Nuclei (%) [6]: 3% | Population Healthy Nuclei (%) [6]: 27% | Population Hoechst High Intensity Objects (%) [6]: 12% | Population Membrane Permeable-Phenotype (%) [6]: 3% | Population Mitochondria Different-Phenotype (%) [6]: 92% | Population Normal (%) [6]: 87% | Population Pyknosed Nuclei (%) [6]: 68% | Population Tubulin-Different-Phenotype (%) [6]: 89% | Total Cell Count [6]: 901 | Population Apoptotic (%) [7]: 27% | Population Fragmented Nuclei (%) [7]: 11% | Population Healthy Nuclei (%) [7]: 77% | Population Hoechst High Intensity Objects (%) [7]: 8% | Population Membrane Permeable-Phenotype (%) [7]: 20% | Population Mitochondria Different-Phenotype (%) [7]: 9% | Population Mitotic Cells (%) [7]: 72% | Population Normal (%) [7]: 91% | Population Pyknosed Nuclei (%) [7]: 10% | Population Tubulin-Different-Phenotype (%) [7]: 65% | Total Cell Count [7]: 803 | Population Apoptotic (%) [8]: 11% | Population Fragmented Nuclei (%) [8]: 8% | Population Healthy Nuclei (%) [8]: 88% | Population Hoechst High Intensity Objects (%) [8]: 3% | Population Membrane Permeable-Phenotype (%) [8]: 13% | Population Mitotic Cells (%) [8]: 88% | Population Normal (%) [8]: 96% | Population Pyknosed Nuclei (%) [8]: 3% | Population Tubulin-Different-Phenotype (%) [8]: 62% | Total Cell Count [8]: 1777

COc1ccc(-c2ccc3c(N4CCOCC4)nc(N4C[C@@H](C)O[C@@H](C)C4)nc3n2)cc1CO [Ku-0063794]
Population Apoptotic (%) [1]: 17% | Population Fragmented Nuclei (%) [1]: 21% | Population Healthy Nuclei (%) [1]: 63% | Population Hoechst High Intensity Objects (%) [1]: 20% | Population Membrane Permeable-Phenotype (%) [1]: 6% | Population Mitochondria Different-Phenotype (%) [1]: 3% | Population Mitotic Cells (%) [1]: 82% | Population Normal (%) [1]: 79% | Population Pyknosed Nuclei (%) [1]: 14% | Population Tubulin-Different-Phenotype (%) [1]: 3% | Total Cell Count [1]: 492 | Population Apoptotic (%) [2]: 8% | Population Fragmented Nuclei (%) [2]: 12% | Population Healthy Nuclei (%) [2]: 82% | Population Hoechst High Intensity Objects (%) [2]: 2% | Population Membrane Permeable-Phenotype (%) [2]: 1% | Population Mitochondria Different-Phenotype (%) [2]: 4% | Population Mitotic Cells (%) [2]: 91% | Population Normal (%) [2]: 97% | Population Pyknosed Nuclei (%) [2]: 4% | Population Tubulin-Different-Phenotype (%) [2]: 5% | Total Cell Count [2]: 1701 | Population Apoptotic (%) [3]: 41% | Population Fragmented Nuclei (%) [3]: 31% | Population Healthy Nuclei (%) [3]: 63% | Population Hoechst High Intensity Objects (%) [3]: 52% | Population Membrane Permeable-Phenotype (%) [3]: 11% | Population Mitochondria Different-Phenotype (%) [3]: 10% | Population Mitotic Cells (%) [3]: 58% | Population Normal (%) [3]: 47% | Population Pyknosed Nuclei (%) [3]: 4% | Population Tubulin-Different-Phenotype (%) [3]: 12% | Total Cell Count [3]: 726 | Population Apoptotic (%) [4]: 40% | Population Fragmented Nuclei (%) [4]: 11% | Population Healthy Nuclei (%) [4]: 87% | Population Hoechst High Intensity Objects (%) [4]: 27% | Population Membrane Permeable-Phenotype (%) [4]: 4% | Population Mitochondria Different-Phenotype (%) [4]: 15% | Population Mitotic Cells (%) [4]: 60% | Population Normal (%) [4]: 72% | Population Pyknosed Nuclei (%) [4]: 1% | Population Tubulin-Different-Phenotype (%) [4]: 17% | Total Cell Count [4]: 1160 | Population Apoptotic (%) [5]: 19% | Population Fragmented Nuclei (%) [5]: 19% | Population Healthy Nuclei (%) [5]: 71% | Population Hoechst High Intensity Objects (%) [5]: 11% | Population Membrane Permeable-Phenotype (%) [5]: 8% | Population Mitochondria Different-Phenotype (%) [5]: 2% | Population Mitotic Cells (%) [5]: 80% | Population Normal (%) [5]: 88% | Population Pyknosed Nuclei (%) [5]: 8% | Population Tubulin-Different-Phenotype (%) [5]: 7% | Total Cell Count [5]: 554 | Population Apoptotic (%) [6]: 12% | Population Fragmented Nuclei (%) [6]: 33% | Population Healthy Nuclei (%) [6]: 64% | Population Hoechst High Intensity Objects (%) [6]: 4% | Population Membrane Permeable-Phenotype (%) [6]: 5% | Population Mitochondria Different-Phenotype (%) [6]: 0% | Population Mitotic Cells (%) [6]: 87% | Population Normal (%) [6]: 95% | Population Pyknosed Nuclei (%) [6]: 1% | Population Tubulin-Different-Phenotype (%) [6]: 6% | Total Cell Count [6]: 2828 | Population Apoptotic (%) [7]: 27% | Population Fragmented Nuclei (%) [7]: 31% | Population Healthy Nuclei (%) [7]: 65% | Population Hoechst High Intensity Objects (%) [7]: 52% | Population Membrane Permeable-Phenotype (%) [7]: 11% | Population Mitochondria Different-Phenotype (%) [7]: 9% | Population Mitotic Cells (%) [7]: 72% | Population Normal (%) [7]: 47% | Population Pyknosed Nuclei (%) [7]: 3% | Population Tubulin-Different-Phenotype (%) [7]: 17% | Total Cell Count [7]: 759 | Population Apoptotic (%) [8]: 12% | Population Fragmented Nuclei (%) [8]: 26% | Population Healthy Nuclei (%) [8]: 71% | Population Hoechst High Intensity Objects (%) [8]: 24% | Population Membrane Permeable-Phenotype (%) [8]: 9% | Population Mitochondria Different-Phenotype (%) [8]: 4% | Population Mitotic Cells (%) [8]: 88% | Population Normal (%) [8]: 75% | Population Pyknosed Nuclei (%) [8]: 2% | Population Tubulin-Different-Phenotype (%) [8]: 32% | Total Cell Count [8]: 1535
